Data as given in ChEMBL document CHEMBL1140929, “Synthesis and evaluation of 18F-labeled 2-phenylbenzothiazoles as positron emission tomography imaging agents for amyloid plaques in Alzheimer's disease” (J Med Chem, 2009).

Tests used:
Lung [1] = assay: Biodistribution in NMRI mouse lung assessed per gram of tissue at 3.7 MBq/mL, iv after 60 mins by gamma counting; assay type: ADME, organism-based; conditions: in vivo, 1 h
Outline: (§1)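 Male NMRI mice (30-40 g) anaesthetised with 0.1 mL ip Hypnorm (fentanyl citrate 63 µg/mL, fluanisone 2 mg/mL). Each received 0.1 mL of HPLC-purified 18F tracer, diluted in 0.9% NaCl to 3.7 MBq/mL (ethanol ≤10%, THF ≤0.02%), via tail vein. Killed by decapitation at 2 or 60 min; blood and organs weighed and γ-counted. Background-corrected, expressed as %ID or %ID/g.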

Lung [2] = assay: Biodistribution in NMRI mouse lung at 3.7 MBq/mL, iv after 60 mins by gamma counting; assay type: ADME, organism-based; conditions: in vivo, 1 h; outline: as §1
[3] = Biodistribution in NMRI mouse spleen/pancreas assessed per gram of tissue at 3.7 MBq/mL, iv after 2 mins by gamma counting; assay type: ADME, organism-based; conditions: in vivo; outline: as §1
Blood [4] = assay: Biodistribution in NMRI mouse blood at 3.7 MBq/mL, iv after 60 mins by gamma counting; assay type: ADME, organism-based; conditions: in vivo, 1 h; outline: as §1
[5] = Biodistribution in NMRI mouse cerebrum assessed per gram of tissue at 3.7 MBq/mL, iv after 2 mins by gamma counting; assay type: ADME, organism-based; conditions: in vivo; outline: as §1
[6] = Biodistribution in NMRI mouse urine at 3.7 MBq/mL, iv after 2 mins by gamma counting; assay type: ADME, organism-based; conditions: in vivo; outline: as §1
Heart [7] = assay: Biodistribution in NMRI mouse heart at 3.7 MBq/mL, iv after 60 mins by gamma counting; assay type: ADME, organism-based; conditions: in vivo, 1 h; outline: as §1
Intestine [8] = assay: Biodistribution in NMRI mouse intestine at 3.7 MBq/mL, iv after 60 mins by gamma counting; assay type: ADME, organism-based; conditions: in vivo, 1 h; outline: as §1
Kidney [9] = assay: Biodistribution in NMRI mouse kidney at 3.7 MBq/mL, iv after 60 mins by gamma counting; assay type: ADME, organism-based; conditions: in vivo, 1 h; outline: as §1
Cerebellum [10] = assay: Biodistribution in NMRI mouse cerebellum at 3.7 MBq/mL, iv after 2 mins by gamma counting; assay type: ADME, organism-based; conditions: in vivo; outline: as §1
Liver [11] = assay: Biodistribution in NMRI mouse liver at 3.7 MBq/mL, iv after 60 mins by gamma counting; assay type: ADME, organism-based; conditions: in vivo, 1 h; outline: as §1
Kidney [12] = assay: Biodistribution in NMRI mouse kidney assessed per gram of tissue at 3.7 MBq/mL, iv after 60 mins by gamma counting; assay type: ADME, organism-based; conditions: in vivo, 1 h; outline: as §1
Liver [13] = assay: Biodistribution in NMRI mouse liver at 3.7 MBq/mL, iv after 2 mins by gamma counting; assay type: ADME, organism-based; conditions: in vivo; outline: as §1
Kidney [14] = assay: Biodistribution in NMRI mouse kidney at 3.7 MBq/mL, iv after 2 mins by gamma counting; assay type: ADME, organism-based; conditions: in vivo; outline: as §1
[15] = Biodistribution in NMRI mouse cerebrum at 3.7 MBq/mL, iv after 60 mins by gamma counting; assay type: ADME, organism-based; conditions: in vivo, 1 h; outline: as §1
[16] = Biodistribution in NMRI mouse spleen/pancreas at 3.7 MBq/mL, iv after 60 mins by gamma counting; assay type: ADME, organism-based; conditions: in vivo, 1 h; outline: as §1
Lung [17] = assay: Biodistribution in NMRI mouse lung assessed per gram of tissue at 3.7 MBq/mL, iv after 2 mins by gamma counting; assay type: ADME, organism-based; conditions: in vivo; outline: as §1
[18] = Biodistribution in NMRI mouse spleen/pancreas at 3.7 MBq/mL, iv after 2 mins by gamma counting; assay type: ADME, organism-based; conditions: in vivo; outline: as §1
Liver [19] = assay: Biodistribution in NMRI mouse liver assessed per gram of tissue at 3.7 MBq/mL, iv after 60 mins by gamma counting; assay type: ADME, organism-based; conditions: in vivo, 1 h; outline: as §1
Intestine [20] = assay: Biodistribution in NMRI mouse intestine at 3.7 MBq/mL, iv after 2 mins by gamma counting; assay type: ADME, organism-based; conditions: in vivo; outline: as §1
Lung [21] = assay: Biodistribution in NMRI mouse lung at 3.7 MBq/mL, iv after 2 mins by gamma counting; assay type: ADME, organism-based; conditions: in vivo
Stomach [22] = assay: Biodistribution in NMRI mouse stomach at 3.7 MBq/mL, iv after 60 mins by gamma counting; assay type: ADME, organism-based; conditions: in vivo, 1 h; outline: as §1
Cerebellum [23] = assay: Biodistribution in NMRI mouse cerebellum assessed per gram of tissue at 3.7 MBq/mL, iv after 2 mins by gamma counting; assay type: ADME, organism-based; conditions: in vivo; outline: as §1
[24] = Biodistribution in NMRI mouse cerebrum assessed per gram of tissue at 3.7 MBq/mL, iv after 60 mins by gamma counting; assay type: ADME, organism-based; conditions: in vivo, 1 h; outline: as §1
Cerebellum [25] = assay: Biodistribution in NMRI mouse cerebellum at 3.7 MBq/mL, iv after 60 mins by gamma counting; assay type: ADME, organism-based; conditions: in vivo, 1 h; outline: as §1
Blood [26] = assay: Biodistribution in NMRI mouse blood assessed per gram of tissue at 3.7 MBq/mL, iv after 2 mins by gamma counting; assay type: ADME, organism-based; conditions: in vivo; outline: as §1
Blood [27] = assay: Biodistribution in NMRI mouse blood at 3.7 MBq/mL, iv after 2 mins by gamma counting; assay type: ADME, organism-based; conditions: in vivo; outline: as §1
Kidney [28] = assay: Biodistribution in NMRI mouse kidney assessed per gram of tissue at 3.7 MBq/mL, iv after 2 mins by gamma counting; assay type: ADME, organism-based; conditions: in vivo; outline: as §1
Heart [29] = assay: Biodistribution in NMRI mouse heart at 3.7 MBq/mL, iv after 2 mins by gamma counting; assay type: ADME, organism-based; conditions: in vivo; outline: as §1
Heart [30] = assay: Biodistribution in NMRI mouse heart assessed per gram of tissue at 3.7 MBq/mL, iv after 2 mins by gamma counting; assay type: ADME, organism-based; conditions: in vivo; outline: as §1
Cerebellum [31] = assay: Biodistribution in NMRI mouse cerebellum assessed per gram of tissue at 3.7 MBq/mL, iv after 60 mins by gamma counting; assay type: ADME, organism-based; conditions: in vivo, 1 h; outline: as §1
Blood [32] = assay: Biodistribution in NMRI mouse blood assessed per gram of tissue at 3.7 MBq/mL, iv after 60 mins by gamma counting; assay type: ADME, organism-based; conditions: in vivo, 1 h; outline: as §1
Liver [33] = assay: Biodistribution in NMRI mouse liver assessed per gram of tissue at 3.7 MBq/mL, iv after 2 mins by gamma counting; assay type: ADME, organism-based; conditions: in vivo; outline: as §1
Stomach [34] = assay: Biodistribution in NMRI mouse stomach at 3.7 MBq/mL, iv after 2 mins by gamma counting; assay type: ADME, organism-based; conditions: in vivo; outline: as §1
Heart [35] = assay: Biodistribution in NMRI mouse heart assessed per gram of tissue at 3.7 MBq/mL, iv after 60 mins by gamma counting; assay type: ADME, organism-based; conditions: in vivo, 1 h; outline: as §1
[36] = Biodistribution in NMRI mouse spleen/pancreas assessed per gram of tissue at 3.7 MBq/mL, iv after 60 mins by gamma counting; assay type: ADME, organism-based; conditions: in vivo, 1 h; outline: as §1
[37] = Biodistribution in NMRI mouse urine at 3.7 MBq/mL, iv after 60 mins by gamma counting; assay type: ADME, organism-based; conditions: in vivo, 1 h; outline: as §1
[38] = Biodistribution in NMRI mouse cerebrum at 3.7 MBq/mL, iv after 2 mins by gamma counting; assay type: ADME, organism-based; conditions: in vivo; outline: as §1
[39] = target: Amyloid-beta precursor protein (Homo sapiens, UniProt P05067); assay: Displacement of [125I]IMPY from beta-amyloid plaques in Alzheimer's disease patient brain homogenate; assay type: tissue-based
Amyloid-beta precursor protein, sequence (P05067 whole entry): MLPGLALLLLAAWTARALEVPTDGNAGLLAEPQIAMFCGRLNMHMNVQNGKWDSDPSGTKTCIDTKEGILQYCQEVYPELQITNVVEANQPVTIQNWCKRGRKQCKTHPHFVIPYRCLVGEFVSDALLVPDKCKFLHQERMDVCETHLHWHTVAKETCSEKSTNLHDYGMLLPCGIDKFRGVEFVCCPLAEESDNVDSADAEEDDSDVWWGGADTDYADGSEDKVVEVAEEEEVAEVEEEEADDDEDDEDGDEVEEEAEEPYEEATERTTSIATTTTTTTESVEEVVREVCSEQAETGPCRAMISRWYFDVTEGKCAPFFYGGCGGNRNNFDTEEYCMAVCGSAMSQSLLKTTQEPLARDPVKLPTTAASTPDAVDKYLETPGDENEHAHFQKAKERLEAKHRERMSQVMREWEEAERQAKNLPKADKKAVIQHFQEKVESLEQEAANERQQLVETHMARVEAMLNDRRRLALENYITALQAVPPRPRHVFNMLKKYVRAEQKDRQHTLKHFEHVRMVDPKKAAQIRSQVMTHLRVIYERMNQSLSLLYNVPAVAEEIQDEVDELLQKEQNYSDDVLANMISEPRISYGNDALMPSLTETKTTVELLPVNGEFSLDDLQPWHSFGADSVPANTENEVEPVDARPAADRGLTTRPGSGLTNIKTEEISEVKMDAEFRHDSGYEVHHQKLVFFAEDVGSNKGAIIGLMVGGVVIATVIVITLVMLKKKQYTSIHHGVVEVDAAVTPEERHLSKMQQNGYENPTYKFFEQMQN

Row | Drug uptake (Lung [1]) [% ID/g] | Drug uptake (Lung [2]) [%ID] | Drug uptake [3] [% ID/g] | Drug uptake (Blood [4]) [%ID] | Drug uptake [5] [% ID/g] | Drug uptake [6] [%ID] | Drug uptake (Heart [7]) [%ID] | Drug uptake (Intestine [8]) [%ID] | Drug uptake (Kidney [9]) [%ID] | Drug uptake (Cerebellum [10]) [%ID] | Drug uptake (Liver [11]) [%ID] | Drug uptake (Kidney [12]) [% ID/g] | Drug uptake (Liver [13]) [%ID] | Drug uptake (Kidney [14]) [%ID] | Drug uptake [15] [%ID] | Drug uptake [16] [%ID] | Drug uptake (Lung [17]) [% ID/g] | Drug uptake [18] [%ID] | Drug uptake (Liver [19]) [% ID/g] | Drug uptake (Intestine [20]) [%ID] | SMILES | also measured
1 | 5.5 | 1.5 | 4 | 3.3 | 4.7 | 0.1 | 0.1 | 36.7 | 5.9 | 0.55 | 24.6 | 11.8 | 28.1 | 7 | 0.16 | 0.5 | 28.1 | 1.2 | 11.9 | 7.1 | Oc1ccc2nc(-c3ccc([18F])cc3)sc2c1 | Drug uptake (Lung [21]): 7.6 %ID; Drug uptake (Stomach [22]): 0.5 %ID; Drug uptake (Cerebellum [23]): 5.13 % ID/g; Drug uptake [24]: 0.57 % ID/g; Drug uptake (Cerebellum [25]): 0.08 %ID; Drug uptake (Blood [26]): 4 % ID/g; Drug uptake (Blood [27]): 10 %ID; Drug uptake (Kidney [28]): 12.6 % ID/g; Drug uptake (Heart [29]): 0.9 %ID; Drug uptake (Heart [30]): 5.8 % ID/g; Drug uptake (Cerebellum [31]): 0.76 % ID/g; Drug uptake (Blood [32]): 1.3 % ID/g; Drug uptake (Liver [33]): 13.3 % ID/g; Drug uptake (Stomach [34]): 1.1 %ID; Drug uptake (Heart [35]): 1.3 % ID/g; Drug uptake [36]: 1.8 % ID/g; Drug uptake [37]: 11.3 %ID; Drug uptake [38]: 1.35 %ID
2 | – | – | – | – | – | – | – | – | – | – | – | – | – | – | – | – | – | – | – | – | O=C(O)c1ccc2nc(-c3ccc(F)cc3)sc2c1 | Ki [39]: > 4000 nM
3 | – | – | – | – | – | – | – | – | – | – | – | – | – | – | – | – | – | – | – | – | Cc1ccc2nc(-c3ccc(F)cc3)sc2c1 | Ki [39]: 5.7 nM
4 | 2.1 | 0.6 | 4.1 | 4.4 | 5.1 | 0.2 | 0.1 | 34.3 | 9.4 | 0.56 | 13.6 | 14.2 | 19.9 | 8.6 | 0.13 | 0.2 | 9.9 | 1.3 | 6.7 | 8.4 | COc1ccc2nc(-c3ccc([18F])cc3)sc2c1 | Drug uptake (Stomach [22]): 1.2 %ID; Drug uptake (Cerebellum [23]): 5.12 % ID/g; Drug uptake [24]: 0.43 % ID/g; Drug uptake (Cerebellum [25]): 0.07 %ID; Drug uptake (Blood [26]): 2 % ID/g; Drug uptake (Blood [27]): 4.9 %ID; Drug uptake (Kidney [28]): 13.9 % ID/g; Drug uptake (Heart [29]): 0.8 %ID; Drug uptake (Heart [30]): 3.9 % ID/g; Drug uptake (Cerebellum [31]): 0.68 % ID/g; Drug uptake (Blood [32]): 1.7 % ID/g; Drug uptake (Liver [33]): 9.9 % ID/g; Drug uptake (Stomach [34]): 1.1 %ID; Drug uptake (Heart [35]): 0.6 % ID/g; Drug uptake [36]: 0.4 % ID/g; Drug uptake [37]: 16.9 %ID; Drug uptake [38]: 1.57 %ID
5 | 1.3 | 0.3 | 4.7 | 2.7 | 3.6 | 0.2 | 0.3 | 42.5 | 4.8 | 0.17 | 9.8 | 9.1 | 15.6 | 10.3 | 0.18 | 0.1 | 3.6 | 0.6 | 5 | 12 | [11CH3]Nc1ccc(-c2nc3ccc(O)cc3s2)cc1 [PITTSBURGH COMPOUND B] | Drug uptake (Lung [21]): 0.9 %ID; Drug uptake (Stomach [22]): 0.3 %ID; Drug uptake (Cerebellum [23]): 1.6 % ID/g; Drug uptake [24]: 0.6 % ID/g; Drug uptake (Cerebellum [25]): 0.03 %ID; Drug uptake (Blood [26]): 3.1 % ID/g; Drug uptake (Blood [27]): 7.9 %ID; Drug uptake (Kidney [28]): 19.9 % ID/g; Drug uptake (Heart [29]): 0.6 %ID; Drug uptake (Heart [30]): 4.2 % ID/g; Drug uptake (Cerebellum [31]): 0.31 % ID/g; Drug uptake (Blood [32]): 1.1 % ID/g; Drug uptake (Liver [33]): 7.9 % ID/g; Drug uptake (Stomach [34]): 1.1 %ID; Drug uptake (Heart [35]): 2.1 % ID/g; Drug uptake [36]: 0.7 % ID/g; Drug uptake [37]: 24.4 %ID; Drug uptake [38]: 1.08 %ID
